Measured values: ChEMBL document CHEMBL2424560, “Structure- and reactivity-based development of covalent inhibitors of the activating and gatekeeper mutant forms of the epidermal growth factor receptor (EGFR)” (J Med Chem, 2013)
Activity calls are given as the source filed them. No cut-off for these calls is given here.

Experiments:
[1] = target: Epidermal growth factor receptor (Homo sapiens, UniProt P00533, EX19DEL); assay type: cell-based, PC-9
[2] = target: T1, Epidermal growth factor receptor (Homo sapiens, UniProt P00533); assay type: cell-based, LoVo
T1 sequence (P00533 whole entry): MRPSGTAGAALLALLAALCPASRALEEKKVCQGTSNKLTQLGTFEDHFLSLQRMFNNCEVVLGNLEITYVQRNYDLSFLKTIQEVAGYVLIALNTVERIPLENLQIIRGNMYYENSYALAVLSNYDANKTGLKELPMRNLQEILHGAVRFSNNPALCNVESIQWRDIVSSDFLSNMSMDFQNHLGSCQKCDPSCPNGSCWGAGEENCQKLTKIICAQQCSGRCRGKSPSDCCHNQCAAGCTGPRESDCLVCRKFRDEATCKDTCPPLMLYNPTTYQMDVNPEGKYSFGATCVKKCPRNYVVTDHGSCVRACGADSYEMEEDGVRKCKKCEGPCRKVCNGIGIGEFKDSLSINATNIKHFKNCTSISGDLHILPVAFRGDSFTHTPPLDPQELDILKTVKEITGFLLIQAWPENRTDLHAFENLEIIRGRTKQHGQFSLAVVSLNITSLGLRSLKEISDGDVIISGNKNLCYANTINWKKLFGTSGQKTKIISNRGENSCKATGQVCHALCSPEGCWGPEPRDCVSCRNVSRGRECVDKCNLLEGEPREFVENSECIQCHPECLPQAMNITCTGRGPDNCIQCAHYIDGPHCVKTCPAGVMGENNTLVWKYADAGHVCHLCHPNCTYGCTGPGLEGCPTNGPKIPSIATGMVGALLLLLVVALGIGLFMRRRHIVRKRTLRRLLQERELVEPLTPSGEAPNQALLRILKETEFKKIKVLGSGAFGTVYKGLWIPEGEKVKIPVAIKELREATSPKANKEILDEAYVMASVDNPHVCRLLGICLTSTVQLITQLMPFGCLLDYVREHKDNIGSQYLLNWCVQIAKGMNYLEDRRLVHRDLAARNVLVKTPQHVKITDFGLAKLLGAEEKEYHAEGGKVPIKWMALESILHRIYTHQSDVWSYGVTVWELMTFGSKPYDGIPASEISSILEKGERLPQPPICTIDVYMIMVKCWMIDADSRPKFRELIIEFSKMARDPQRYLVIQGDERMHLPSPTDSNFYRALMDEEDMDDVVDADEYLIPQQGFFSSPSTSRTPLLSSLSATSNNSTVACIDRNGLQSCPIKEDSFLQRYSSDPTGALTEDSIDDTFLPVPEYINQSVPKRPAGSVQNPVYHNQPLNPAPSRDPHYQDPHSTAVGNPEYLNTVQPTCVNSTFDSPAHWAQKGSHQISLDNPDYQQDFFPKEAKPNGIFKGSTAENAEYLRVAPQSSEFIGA

[3] = target: Epidermal growth factor receptor (Homo sapiens, UniProt P00533, L858R/T790M); assay type: cell-based, NCI-H1975
Chain of Epidermal growth factor receptor (Homo sapiens, UniProt P00533, L858R/T790M) (P00533 25-1210 T790M/L858R limits assumed): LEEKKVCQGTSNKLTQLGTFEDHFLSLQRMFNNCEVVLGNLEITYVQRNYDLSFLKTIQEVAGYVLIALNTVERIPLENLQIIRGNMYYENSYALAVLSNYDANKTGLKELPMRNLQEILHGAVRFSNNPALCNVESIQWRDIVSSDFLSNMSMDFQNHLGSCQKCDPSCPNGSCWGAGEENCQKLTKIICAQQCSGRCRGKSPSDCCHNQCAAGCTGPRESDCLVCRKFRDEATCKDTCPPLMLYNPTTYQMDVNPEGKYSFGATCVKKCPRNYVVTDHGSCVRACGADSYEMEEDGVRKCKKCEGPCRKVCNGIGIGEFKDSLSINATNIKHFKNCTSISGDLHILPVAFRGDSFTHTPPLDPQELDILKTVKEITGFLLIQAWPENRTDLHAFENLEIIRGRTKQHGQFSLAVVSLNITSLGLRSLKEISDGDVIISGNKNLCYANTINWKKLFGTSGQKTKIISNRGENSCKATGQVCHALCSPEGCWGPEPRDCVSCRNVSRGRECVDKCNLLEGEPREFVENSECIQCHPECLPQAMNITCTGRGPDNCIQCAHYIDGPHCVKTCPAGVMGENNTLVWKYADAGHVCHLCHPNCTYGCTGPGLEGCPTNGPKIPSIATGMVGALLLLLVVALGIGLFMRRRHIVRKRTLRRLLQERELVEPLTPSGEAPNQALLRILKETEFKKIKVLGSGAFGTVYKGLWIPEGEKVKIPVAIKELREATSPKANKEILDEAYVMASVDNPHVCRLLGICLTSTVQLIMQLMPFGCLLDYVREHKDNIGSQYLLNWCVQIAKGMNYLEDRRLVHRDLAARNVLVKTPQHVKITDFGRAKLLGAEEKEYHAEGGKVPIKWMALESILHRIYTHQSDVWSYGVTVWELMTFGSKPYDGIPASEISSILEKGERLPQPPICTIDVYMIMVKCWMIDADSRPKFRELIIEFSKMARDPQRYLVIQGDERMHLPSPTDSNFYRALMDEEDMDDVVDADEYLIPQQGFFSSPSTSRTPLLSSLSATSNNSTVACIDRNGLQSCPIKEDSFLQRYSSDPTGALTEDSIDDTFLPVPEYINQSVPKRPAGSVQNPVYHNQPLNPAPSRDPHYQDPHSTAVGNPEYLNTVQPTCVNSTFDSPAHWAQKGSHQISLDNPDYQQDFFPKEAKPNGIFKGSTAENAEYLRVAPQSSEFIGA

[4] = (§1) Inhibition of human recombinant N-terminal GST-tagged EGFR L858R/[…] double mutant after 50 mins by HTRF assay
[5] = Lipophilicity, log D of the compound at pH 7.4; assay type: physicochemical; conditions: buffer
[6] = Aqueous solubility of the compound; assay type: physicochemical; conditions: buffer
Homo sapiens [7] = organism: Homo sapiens; assay: as §1
Homo sapiens [8] = organism: Homo sapiens; assay: Selectivity ratio of IC50 for wild type human EGFR to IC50 for human recombinant N-terminal GST-tagged EGFR L858R/[…] double mutant
NCI-H1975 [9] = assay: Selectivity ratio of IC50 for EGFR L858R/[…] double mutant phosphorylation in human NCI-H1975 cells to IC50 for human recombinant N-terminal GST-tagged EGFR L858R/[…] double mutant; assay type: cell-based
[10] = target: T1, Epidermal growth factor receptor; assay: Inhibition of wild type human EGFR after 50 mins by HTRF assay
[11] = Half life in phosphate buffer at pH 7.4 at 50 uM by LC-MS analysis in presence of glutathione; assay type: physicochemical; conditions: phosphate buffer with glutathione
[12] = target: Serine/threonine-protein kinase Chk2 (Homo sapiens) (UniProt O96017); assay: Inhibition of CHK2 (unknown origin) at 1 uM relative to control
Chain of Serine/threonine-protein kinase Chk2 (Homo sapiens) (O96017 whole entry): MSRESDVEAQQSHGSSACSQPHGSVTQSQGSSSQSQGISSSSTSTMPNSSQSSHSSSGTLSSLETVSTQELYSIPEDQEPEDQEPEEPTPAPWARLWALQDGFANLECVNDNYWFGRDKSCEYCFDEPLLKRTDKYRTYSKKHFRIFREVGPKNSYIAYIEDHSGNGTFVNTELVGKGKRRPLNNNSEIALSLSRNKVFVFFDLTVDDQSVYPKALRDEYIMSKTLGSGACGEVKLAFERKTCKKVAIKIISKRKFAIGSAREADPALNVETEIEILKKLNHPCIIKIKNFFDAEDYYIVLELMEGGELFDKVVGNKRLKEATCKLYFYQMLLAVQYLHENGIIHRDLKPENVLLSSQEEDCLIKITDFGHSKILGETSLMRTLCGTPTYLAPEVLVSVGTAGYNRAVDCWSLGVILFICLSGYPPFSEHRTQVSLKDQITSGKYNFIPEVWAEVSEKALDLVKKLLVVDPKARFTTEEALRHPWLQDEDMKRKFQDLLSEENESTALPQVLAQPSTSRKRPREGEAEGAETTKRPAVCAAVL
Outline: (§2)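 Broad panel of >70 kinases run as biochemical assays at University of Dundee, compound tested at 1 μM; percent inhibition relative to control.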

[13] = target: T2, Lymphokine-activated killer T-cell-originated protein kinase (Homo sapiens) (UniProt Q96KB5); assay: Inhibition of PBK (unknown origin) at 1 uM relative to control
T2 sequence (whole entry): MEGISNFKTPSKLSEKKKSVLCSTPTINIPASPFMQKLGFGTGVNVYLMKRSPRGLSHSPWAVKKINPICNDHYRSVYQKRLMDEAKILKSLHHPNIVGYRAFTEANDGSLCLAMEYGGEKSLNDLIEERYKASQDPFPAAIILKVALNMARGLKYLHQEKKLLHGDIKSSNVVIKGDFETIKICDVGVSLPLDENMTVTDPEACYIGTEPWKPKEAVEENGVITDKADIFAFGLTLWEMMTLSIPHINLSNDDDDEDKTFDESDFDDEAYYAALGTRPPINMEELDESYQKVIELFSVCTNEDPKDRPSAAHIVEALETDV
Outline: as §2

PC-9 = assay: Antitumor activity against human PC9 cells harboring EGFR exon 19 deletion activating mutant xenografted in SCID mouse assessed as tumor growth inhibition at 60 mg/kg/day, po after 7 days relative to vehicle-treated control; assay type: functional; conditions: read-out: TGI
[14] = target: Insulin receptor (Homo sapiens) (UniProt P06213); assay: Inhibition of insulin receptor (unknown origin) at 1 uM relative to control
Outline: as §2

[15] = target: Vascular endothelial growth factor receptor 1 (Homo sapiens) (UniProt P17948); assay: Inhibition of FLT1 (unknown origin) at 1 uM relative to control
Outline: as §2

[16] = target: Mitogen-activated protein kinase kinase kinase 11 (Homo sapiens) (UniProt Q16584); assay: Inhibition of MAP3K11 (unknown origin) at 1 uM relative to control
Outline: as §2

A-431 = assay: Antitumor activity against wild type human A431 cells xenografted in SCID mouse assessed as tumor growth inhibition at 60 mg/kg/day, po after 7 days relative to vehicle-treated control; assay type: functional; conditions: read-out: TGI
[17] = target: Insulin-like growth factor 1 receptor (Homo sapiens) (UniProt P08069); assay: Inhibition of IGF1R (unknown origin) at 1 uM relative to control
Outline: as §2

NCI-H1975 [18] = assay: Antitumor activity against human NCI-H1975 cells harboring EGFR L858R/[…] double mutant xenografted in SCID mouse assessed as tumor growth inhibition at 60 mg/kg/day, po after 7 days relative to vehicle-treated control; assay type: functional; conditions: read-out: TGI
[19] = target: Calcium/calmodulin-dependent protein kinase kinase 2 (Homo sapiens) (UniProt Q96RR4); assay: Inhibition of CAMKKbeta (unknown origin) at 1 uM relative to control
Chain of Calcium/calmodulin-dependent protein kinase kinase 2 (Homo sapiens) (Q96RR4 2-588 limits assumed): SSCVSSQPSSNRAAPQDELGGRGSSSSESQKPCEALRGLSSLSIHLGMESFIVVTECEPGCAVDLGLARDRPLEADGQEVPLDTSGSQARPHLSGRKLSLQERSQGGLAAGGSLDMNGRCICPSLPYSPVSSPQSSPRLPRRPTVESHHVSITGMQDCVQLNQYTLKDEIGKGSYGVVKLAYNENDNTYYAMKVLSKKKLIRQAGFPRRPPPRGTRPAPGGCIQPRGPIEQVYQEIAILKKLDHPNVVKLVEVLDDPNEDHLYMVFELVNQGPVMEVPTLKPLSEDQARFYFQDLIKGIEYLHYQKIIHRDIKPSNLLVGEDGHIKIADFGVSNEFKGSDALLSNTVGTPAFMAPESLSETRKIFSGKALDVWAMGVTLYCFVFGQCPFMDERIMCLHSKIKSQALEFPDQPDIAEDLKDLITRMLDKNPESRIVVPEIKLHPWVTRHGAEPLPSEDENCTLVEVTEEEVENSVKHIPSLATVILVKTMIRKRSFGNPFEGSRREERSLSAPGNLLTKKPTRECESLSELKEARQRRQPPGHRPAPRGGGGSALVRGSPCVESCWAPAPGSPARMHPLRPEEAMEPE
Outline: as §2

[20] = target: Tyrosine-protein kinase BTK (Homo sapiens) (UniProt Q06187); assay: Inhibition of BTK (unknown origin) at 1 uM relative to control
Outline: as §2

[21] = target: Myosin light chain kinase, smooth muscle (Homo sapiens) (UniProt Q15746); assay: Inhibition of smMLCK (unknown origin) at 1 uM relative to control
Outline: as §2

[22] = target: Maternal embryonic leucine zipper kinase (Homo sapiens) (UniProt Q14680); assay: Inhibition of MELK (unknown origin) at 1 uM relative to control
Outline: as §2

Chain of Epidermal growth factor receptor (Homo sapiens, UniProt P00533, EX19DEL) (P00533 whole entry, looked up, stated change not applied): as the sequence (P00533 whole entry) above

| IC50 [1] [nM] | IC50 [2] [nM] | IC50 [3] [nM] | IC50 [4] [nM] | Structure (SMILES) | further results |
| --- | --- | --- | --- | --- | --- |
| 390 | 20000 | 250 | – | COc1ccc(NC(=O)/C=C/CN(C)C)cc1Nc1nccc(-c2cnn3ccccc23)n1 | – |
| – | – | 2300 | 18 | COc1ccc(NC(=O)CCCN(C)C)cc1Nc1ncc(Cl)c(-c2cnn3ccccc23)n1 | – |
| 1800 | > 30000 | 2800 | 65 | COc1ccc(NC(=O)CC#N)cc1Nc1ncc(Cl)c(-c2c[nH]c3ccccc23)n1 | – |
| 1300 | > 30000 | 15200 | – | COc1ccc(NC(=O)/C=C/CN(C)C)cc1Nc1ncc([S+](C)[O-])c(-c2cnn3ccccc23)n1 (centres undefined) | logD [5]: 1.3 |
| – | – | – | – | C=CC(=O)Nc1ccccc1 | solubility [6]: soluble |
| 29 | 550 | 22 | 6.3 | C=CC(=O)Nc1ccc(OC)c(Nc2ncc(Cl)c(-c3c[nH]c4ccccc34)n2)c1 | logD [5]: > 4.3 |
| – | – | – | – | C=CC(=O)Nc1cc2c(Nc3ccc(F)c(Cl)c3)ncnc2cc1OCCCN1CCOCC1 | inhibition (Homo sapiens [7]): Active |
| 140 | 19000 | – | – | C=CC(=O)Nc1cc(Nc2nccc(-c3cnn4ccccc34)n2)c(OC)cc1N1CCN(C)CC1 | – |
| 17 | 1300 | 68 | – | C=CC(=O)Nc1cc(Nc2nccc(-c3c[nH]c4ccccc34)n2)c(OC)cc1N1CCN(C)CC1 | logD [5]: 3.4 |
| 270 | 3500 | 81 | 53 | C=CC(=O)Nc1cccc(Nc2ncc(Cl)c(-c3c[nH]c4ccccc34)n2)c1 | logD [5]: > 4.3 |
| 250 | 24000 | 290 | – | COc1ccc(NC(=O)/C=C/CN(C)C)cc1Nc1ncc(C)c(-c2cnn3ccccc23)n1 | – |
| 85 | 1550 | 53 | – | COc1ccc(NC(=O)/C=C/CN(C)C)cc1Nc1ncc(Cl)c(-c2c[nH]c3ccccc23)n1 | – |
| 2800 | > 30000 | 2100 | 52 | C=CC(=O)N1CCc2cc(OC)c(Nc3ncc(Cl)c(-c4c[nH]c5ccccc45)n3)cc21 | – |
| – | – | 770 | 9 | COc1cc(N2CCN(C(C)=O)CC2)ccc1Nc1ncc(Cl)c(-c2c[nH]c3ccccc23)n1 | Ratio IC50 (Homo sapiens [8]): 88; Ratio IC50 (NCI-H1975 [9]): 90; IC50 [10]: 790 nM |
| – | – | – | – | COc1cc2ncnc(Nc3ccc(F)c(Cl)c3)c2cc1NC(=O)/C=C/CN1CCCCC1 | inhibition (Homo sapiens [7]): Active |
| 150 | 12800 | 33 | – | C=CC(=O)Nc1ccc(OC)c(Nc2ncc(Cl)c(-c3cnn4ccccc34)n2)c1 | logD [5]: > 4.3 |
| – | – | – | – | CN(C)C/C=C/C(=O)Nc1cc2c(Nc3ccc(F)c(Cl)c3)ncnc2cc1O[C@H]1CCOC1 [AFATINIB] | half-life at 50 µM [11]: 25 min |
| – | – | – | – | COc1ccc(NC(=O)/C=C/CN(C)C)cc1Nc1ncc(Cl)c(-c2cnn3ccccc23)n1 | inhibition [12]: > 75%; inhibition [13]: > 75%; inhibition in vivo at 60 mg/kg/day (PC-9): 134%; inhibition [14]: > 75%; inhibition [15]: > 75%; inhibition [16]: > 75%; inhibition in vivo at 60 mg/kg/day (A-431): 46%; inhibition [17]: > 75%; inhibition in vivo at 60 mg/kg/day (NCI-H1975 [18]): 105%; inhibition [19]: > 75%; inhibition [20]: > 75%; inhibition [21]: > 75%; inhibition [22]: > 75% |
| 19000 | > 30000 | 12900 | 320 | C=CC(=O)Nc1ccc(Nc2ncc(Cl)c(-c3c[nH]c4ccccc34)n2)cc1 | – |
| 23 | – | – | – | C=CC(=O)Nc1cc(Nc2ncc(Cl)c(-c3c[nH]c4ccccc34)n2)c(OC)cc1N1CCN(C)CC1 | – |
| 380 | 19000 | 220 | – | COc1ccc(NC(=O)/C=C/CN(C)C)cc1Nc1ncc(F)c(-c2cnn3ccccc23)n1 | logD [5]: 3.3 |
